In test [1] the target is T1, Sodium-dependent noradrenaline transporter (Homo sapiens, UniProt P23975). Put plainly: Enhancing of [125I]RTI-55 binding to recombinant human NET expressed in HEK293 cell membranes preincubated for 10 mins followed by radioligand addition measured after 90 mins by micro beta scintillation counting analysis. Also noted: concentration or dose not given beside the values. Particulars: for EC50: read-out: EC50.

The target in test [2] is Sodium-dependent dopamine transporter (Mus musculus) (UniProt Q61327). The test is described as follows: (§1) Enhancing of [125I]RTI-55 binding to mouse DAT expressed in HEK293 cells preincubated for 10 mins followed by radioligand addition measured after 90 mins by micro beta scintillation counting analysis. The class given is cell-based. Summed up: (§2)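 Membranes preincubated 10 min at room temperature with compound in Krebs-HEPES buffer pH 7.4, then [125I]23 at fixed 45-50 pM for 90 min in the dark, filtered. […] EC50 and % control binding; mean ± SEM.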
Chain of Sodium-dependent dopamine transporter (Mus musculus) (Q61327 whole entry): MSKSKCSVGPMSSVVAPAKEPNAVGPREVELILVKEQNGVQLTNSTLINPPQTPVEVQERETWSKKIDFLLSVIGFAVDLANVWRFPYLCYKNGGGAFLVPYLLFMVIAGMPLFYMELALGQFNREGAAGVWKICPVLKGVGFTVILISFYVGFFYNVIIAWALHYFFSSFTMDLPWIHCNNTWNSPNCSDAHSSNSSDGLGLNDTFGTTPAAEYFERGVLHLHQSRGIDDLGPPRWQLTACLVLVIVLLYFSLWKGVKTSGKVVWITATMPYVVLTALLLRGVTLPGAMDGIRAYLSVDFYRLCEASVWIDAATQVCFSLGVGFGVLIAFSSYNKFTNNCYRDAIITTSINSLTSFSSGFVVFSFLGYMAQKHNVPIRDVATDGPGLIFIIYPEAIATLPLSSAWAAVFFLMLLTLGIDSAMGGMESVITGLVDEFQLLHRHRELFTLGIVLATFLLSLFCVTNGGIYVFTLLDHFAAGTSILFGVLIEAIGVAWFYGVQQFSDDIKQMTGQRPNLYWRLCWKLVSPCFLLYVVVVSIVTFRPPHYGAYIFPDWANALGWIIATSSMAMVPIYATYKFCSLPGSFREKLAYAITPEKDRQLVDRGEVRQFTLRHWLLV

Test [3] concerns the target T2, Sodium-dependent dopamine transporter (Mus musculus, UniProt Q61327). Described as §1. The format is cell-based. In a few lines: as §2
Test [4] addresses Adenosine receptor A3 (Homo sapiens) (UniProt P0DMS8). The test is described as follows: Agonist activity at human A3AR assessed as inhibition of cAMP formation at 10 uM relative to adenosine-5'-Nethyluronamide. For orientation: Cyclic AMP is a second messenger, typically raised through Gs and lowered through Gi signalling.
Test [5] addresses T2, Sodium-dependent dopamine transporter. The test is described as follows: Inhibition of mouse DAT expressed in HEK293 cells assessed as reduction in [3H]-DA uptake. The class given is cell-based.
Test [6] has as its target T3, Sodium-dependent dopamine transporter (Homo sapiens, UniProt Q01959). Put plainly: Enhancing of [125I]RTI-55 binding to recombinant human DAT expressed in HEK293 cell membranes preincubated for 10 mins followed by radioligand addition measured after 90 mins by micro beta scintillation counting analysis. Particulars: for EC50: read-out: EC50. Also noted: concentration or dose not given beside the values. In a few lines:
(§3)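 Membranes of HEK-293 cells stably expressing hDAT, hNET or hSERT. […] Compound preincubated 10 min at room temperature, then [125I]23 (40-80 pM final) or [3H]26 (1-3 nM for DAT and NET, 10-13 nM for SERT) added. Incubated 90 min at room temperature in the dark, then filtered. EC50 or Ki; mean ± SEM.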

Another test has as its target T4, Adenosine receptor A3 (Homo sapiens, UniProt P0DMS8).
T4 sequence (P0DMS8 whole entry): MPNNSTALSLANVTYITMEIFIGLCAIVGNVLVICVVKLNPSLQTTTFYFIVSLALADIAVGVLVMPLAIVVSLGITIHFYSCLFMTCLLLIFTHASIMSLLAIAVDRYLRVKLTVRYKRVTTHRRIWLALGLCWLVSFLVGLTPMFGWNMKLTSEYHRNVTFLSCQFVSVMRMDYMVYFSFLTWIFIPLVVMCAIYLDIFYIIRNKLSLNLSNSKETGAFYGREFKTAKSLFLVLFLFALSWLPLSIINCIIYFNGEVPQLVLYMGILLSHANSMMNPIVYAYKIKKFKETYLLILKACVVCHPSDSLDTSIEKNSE
The test is described as follows: Displacement of [125I]N6-(4-amino-3-iodobenzyl)adenosine-5'-N-methyluronamide from human A3AR expressed in HEK293T cells pre-incubated for 10 mins before radioligand addition and measured 90 mins after radioligand addition by micro beta scintillation counting analysis relative to control. The class given is cell-based, HEK-293T. In general terms: In a radioligand displacement assay an active substance lowers the binding of a labelled ligand.

Test [7] deals with T5, Adenosine receptor A3 (Mus musculus) (UniProt Q61618).
T5 sequence (whole entry): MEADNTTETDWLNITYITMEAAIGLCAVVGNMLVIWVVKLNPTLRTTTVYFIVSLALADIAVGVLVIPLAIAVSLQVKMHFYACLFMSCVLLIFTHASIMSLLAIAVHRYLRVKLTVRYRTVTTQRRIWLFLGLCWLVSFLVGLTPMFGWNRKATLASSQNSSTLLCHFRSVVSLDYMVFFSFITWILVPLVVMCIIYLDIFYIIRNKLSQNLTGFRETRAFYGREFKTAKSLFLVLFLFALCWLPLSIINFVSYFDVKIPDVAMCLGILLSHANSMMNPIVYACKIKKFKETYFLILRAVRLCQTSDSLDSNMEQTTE
Put plainly: Displacement of [125I]N6-(4-amino-3-iodobenzyl)adenosine-5'-N-methyluronamide from mouse A3AR expressed in HEK293T cells at 10 uM pre-incubated for 10 mins before radioligand addition and measured 90 mins after radioligand addition by micro beta scintillation counting analysis relative to control. The format is cell-based.

Test [8] addresses T3, Sodium-dependent dopamine transporter. The test is described as follows: Enhancing of [3H]mazindol binding to recombinant human DAT expressed in HEK293 cell membranes preincubated for 10 mins followed by radioligand addition measured after 90 mins by micro beta scintillation counting analysis. Particulars: for EC50: read-out: EC50. More on the design: concentration or dose not given beside the values. In a few lines:
as §3

The target is the same in test [9]. The test is described as follows: Inhibition of recombinant human DAT expressed in HEK293 cell […] as reduction in [3H]-DA uptake incubated for 22 mins by micro beta scintillation counting analysis.
The target is the same in test [10]. The test is described as follows: Inhibition of [3H]WIN35,428 binding to recombinant human DAT expressed in HEK293 cell membranes at 10 uM pre-incubated for 10 mins before radioligand addition and measured 90 mins after radioligand addition by micro beta scintillation counting analysis relative to control.
Test [11] has the same target. Put plainly: Enhancing of [3H]WIN35,428 binding to recombinant human DAT expressed in HEK293 cell membranes at 10 uM pre-incubated for 10 mins before radioligand addition and measured 90 mins after radioligand addition by micro beta scintillation counting analysis relative to control.
For test [12], the target named is T1, Sodium-dependent noradrenaline transporter. The test is described as follows: Inhibition of recombinant human NET expressed in HEK293 […] assessed as reduction in [3H]-norepinephrine uptake incubated for 22 mins by micro beta scintillation counting analysis.
For test [13] the target is unchanged. Put plainly: Enhancing of [3H]mazindol binding to recombinant human NET expressed in HEK293 cell membranes preincubated for 10 mins followed by radioligand addition measured after 90 mins by micro beta scintillation counting analysis.
Test [14] concerns the target T6, Sodium-dependent serotonin transporter (Homo sapiens, UniProt P31645). Put plainly: Enhancing of [125I]RTI-55 binding to recombinant human SERT expressed in HEK293 cell membranes preincubated for 10 mins followed by radioligand addition measured after 90 mins by micro beta scintillation counting analysis. Particulars: for EC50: read-out: EC50.
In test [15] the target is T6, Sodium-dependent serotonin transporter. The test is described as follows: Inhibition of recombinant human SERT expressed in HEK293 cell […] as reduction in [3H]5-HT uptake incubated for 22 mins by micro beta scintillation counting analysis.
Target sequence in this assay (P31645 whole entry): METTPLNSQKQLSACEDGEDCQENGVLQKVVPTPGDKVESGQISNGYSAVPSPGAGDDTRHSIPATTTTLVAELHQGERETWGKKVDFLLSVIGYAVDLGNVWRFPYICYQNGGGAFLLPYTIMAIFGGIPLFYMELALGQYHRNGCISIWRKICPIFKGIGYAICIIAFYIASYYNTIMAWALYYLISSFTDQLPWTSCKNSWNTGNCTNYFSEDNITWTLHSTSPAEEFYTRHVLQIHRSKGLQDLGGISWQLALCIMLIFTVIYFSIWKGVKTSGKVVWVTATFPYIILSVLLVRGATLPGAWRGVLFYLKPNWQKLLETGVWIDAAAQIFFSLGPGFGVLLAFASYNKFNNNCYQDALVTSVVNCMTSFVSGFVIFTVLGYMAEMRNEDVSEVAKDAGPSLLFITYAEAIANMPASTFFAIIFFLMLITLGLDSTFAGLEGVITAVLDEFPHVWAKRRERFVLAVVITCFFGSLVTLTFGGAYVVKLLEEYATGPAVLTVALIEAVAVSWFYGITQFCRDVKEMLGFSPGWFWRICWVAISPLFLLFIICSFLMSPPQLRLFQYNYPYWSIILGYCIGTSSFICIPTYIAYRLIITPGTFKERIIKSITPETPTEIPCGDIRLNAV
For test [16] the target is unchanged. The test is described as follows: Enhancing of [3H]mazindol binding to recombinant human SERT expressed in HEK293 cell membranes preincubated for 10 mins followed by radioligand addition measured after 90 mins by micro beta scintillation counting analysis.

This is an account of results in ChEMBL document CHEMBL4007505 (J Med Chem, 2017).

Calls of active or inactive are those of the source. No cut-off for these calls is given here.

T2 sequence (Q61327 whole entry): as the sequence (Q61327 whole entry) above
T1 sequence (P23975 whole entry): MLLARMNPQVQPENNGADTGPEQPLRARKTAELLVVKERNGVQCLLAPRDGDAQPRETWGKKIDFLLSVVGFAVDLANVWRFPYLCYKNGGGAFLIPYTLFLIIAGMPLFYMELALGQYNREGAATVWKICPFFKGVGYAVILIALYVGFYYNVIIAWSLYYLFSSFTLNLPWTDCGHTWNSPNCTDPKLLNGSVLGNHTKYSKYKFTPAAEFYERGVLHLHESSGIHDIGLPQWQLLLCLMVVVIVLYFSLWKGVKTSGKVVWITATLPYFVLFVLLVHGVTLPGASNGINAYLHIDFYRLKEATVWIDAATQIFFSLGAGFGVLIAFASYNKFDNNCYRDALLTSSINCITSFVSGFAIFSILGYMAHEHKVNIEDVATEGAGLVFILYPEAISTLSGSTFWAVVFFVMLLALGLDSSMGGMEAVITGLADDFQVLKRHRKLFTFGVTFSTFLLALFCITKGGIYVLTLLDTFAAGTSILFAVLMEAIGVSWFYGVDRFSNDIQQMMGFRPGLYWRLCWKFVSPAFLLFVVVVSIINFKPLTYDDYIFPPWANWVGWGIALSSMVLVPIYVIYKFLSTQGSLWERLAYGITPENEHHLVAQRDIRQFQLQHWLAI
T3 sequence (Q01959 whole entry): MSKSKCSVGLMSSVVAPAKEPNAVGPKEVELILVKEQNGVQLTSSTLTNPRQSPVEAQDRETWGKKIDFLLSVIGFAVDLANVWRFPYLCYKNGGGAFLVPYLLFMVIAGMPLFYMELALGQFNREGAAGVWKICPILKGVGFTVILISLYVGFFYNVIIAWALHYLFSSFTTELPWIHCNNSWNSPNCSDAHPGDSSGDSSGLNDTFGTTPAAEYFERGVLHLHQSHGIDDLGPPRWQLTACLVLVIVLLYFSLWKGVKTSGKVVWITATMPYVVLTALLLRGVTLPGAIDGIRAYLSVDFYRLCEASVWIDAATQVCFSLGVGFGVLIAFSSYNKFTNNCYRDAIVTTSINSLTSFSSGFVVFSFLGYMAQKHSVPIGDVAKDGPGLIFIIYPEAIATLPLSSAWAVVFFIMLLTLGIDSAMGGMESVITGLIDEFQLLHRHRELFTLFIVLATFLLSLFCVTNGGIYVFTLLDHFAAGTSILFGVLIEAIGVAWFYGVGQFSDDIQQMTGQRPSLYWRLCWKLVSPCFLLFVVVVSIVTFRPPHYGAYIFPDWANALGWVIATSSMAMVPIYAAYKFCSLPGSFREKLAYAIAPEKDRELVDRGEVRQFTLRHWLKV

Usually EC50 stands for the concentration giving half of the maximal effect. What is called Emax is the maximal effect, on the per cent scale that the assay sets. What is called IC50 is the concentration that inhibits the measured activity by half. The Ki is the dissociation constant of the complex between target and ligand, obtained from inhibition or displacement. As a reminder, the inhibition is the share of the control response that was lost under treatment. As for `CNc1nc(C#Cc2ccc(Cl)s2)nc2c1ncn2[C@H]1[C@H](O)[C@H](O)[C@]2(C(=O)OC)C[C@H]12`, the Activity stood at 375% in [1], 458% in test [6], 540% in test [8] and 352% in test [11]. The EC50 in test [1] was determined as 310 nM; in [3], 810 nM; in test [6], 35 nM; in test [8], 124 nM. The maximal effect (Emax) in test [2] amounted to 1440%. In test [4], the Efficacy came to 11.6%. The results for the IC50 in [5], in [9] and in test [12] were 940 nM, 127 nM and 3380 nM, respectively. In addition, at Adenosine receptor A3, the affinity corresponds to a Ki of 5.38 nM. This molecule returned an inhibition in test [7] of 36%. Besides, the inhibition result in test [10] was “inactive”. Besides, the outcome in [13] and in test [14] was inactive.
Consider `CNC(=O)[C@@]12C[C@@H]1[C@@H](n1cnc3c(NC)nc(C#Cc4ccc(Cl)s4)cc31)[C@H](O)[C@@H]2O`, for which the Activity in [1] was found to be 318%; in test [6], 437%; in test [8] it was 405%; in test [11], 334%. The concentration for a half-maximal effect (EC50) in test [1] was 740 nM; in test [3], 2760 nM; in test [6] it was 239 nM; in [8], 550 nM. Moreover, the maximum response (Emax) in test [2] was 1000%. Also, in [4], the Efficacy was found to be 116%. Further, the results for the half-maximal inhibitory concentration (IC50) in test [5], in test [9] and in test [12] were 4300 nM, 163 nM and 5060 nM, respectively. The inhibition in test [7] was 38%. The inhibition entry in [10] is “inactive”. Besides, the outcome in [13] and in test [14] was inactive.
`CNC(=O)[C@@]12C[C@@H]1[C@@H](n1cnc3c(NC)nc(C#Cc4ccc(F)c(F)c4)nc31)[C@H](O)[C@@H]2O`: the Activity in [1] turned out to be 371%; in test [6], 690%; in test [8], 438%. In addition, the 50% effective concentration (EC50) is 70 nM in [6], 128 nM in test [8], over 10000 nM in test [16] and over 10000 nM in test [14]. Besides, the IC50 in test [15] was over 10000 nM; in [9] it was 92 nM. Further, the outcome in test [16], in [13] and in [14] was inactive.
`CNC(=O)[C@@]12C[C@@H]1[C@@H](n1cnc3c(NC)nc(C#Cc4ccc(Cl)s4)nc31)[C@H](O)[C@@H]2O`: the Activity in test [1] is 386%; in test [6], 550%; in [8], 403%. Also, the half-maximal effective concentration (EC50) in [1] is 1180 nM; in test [3], 2230 nM; in [6], 35.1 nM; in test [8], 131 nM; in test [16], over 10000 nM; in test [14] it was over 10000 nM. Moreover, the Emax in test [2] amounted to 1150%. The IC50 in test [5] is 2290 nM; in test [15] it was over 10000 nM; in test [9], 253 nM; in test [12] it was over 10000 nM. Moreover, the result in [16], in test [13] and in test [14] was inactive.
As for `CNC(=O)[C@@]12C[C@@H]1[C@@H](n1cnc3c(NC)nc(C#Cc4ccc(Br)s4)nc31)[C@H](O)[C@@H]2O`, the Activity in [1] was determined as 285%; in test [6], 217%; in test [8], 369%. Also, the EC50 in test [1] was 670 nM; in [3] it was 1100 nM; in [6], 9.1 nM; in test [8], 870 nM; in test [16], over 10000 nM; in test [14], over 10000 nM. In addition, the Emax in [2] came to 810%. For the same molecule, the IC50 is 3260 nM in [5], over 10000 nM in [15], 229 nM in [9] and 6110 nM in test [12]. Moreover, the outcome in test [16], in test [13] and in test [14] was inactive.
